Measurements of several laboratories.
Protocols differ between the studies behind these lines.
SLC22A11: Solute carrier family 22 member 11 (SLC22A11, Homo sapiens, UniProt Q9NSA0)
ERBB2: Receptor tyrosine-protein kinase erbB-2 (ERBB2, Homo sapiens, UniProt P04626)
60 kDa heat shock protein, mitochondrial: 60 kDa heat shock protein, mitochondrial (Homo sapiens, UniProt P10809)
CYP2C19: Cytochrome P450 2C19 (CYP2C19, Homo sapiens, UniProt P33261)

Structure (SMILES) | target | test | system | setting | quantity | value
Nc1ncnc2c1ncn2[C@@H]1O[C@H](CO)[C@@H](O)[C@H]1O | SLC22A11 | transporter uptake, inhibitor, radiometric | – | oocytes | IC50 | > 2000 µM
O=C1CCc2ccccc2O1 | Carbonic anhydrase 2 (CA2, Homo sapiens, UniProt P00918) | enzyme activity, inhibitor, stopped-flow | – | – | Ki | 48.5 µM
COc1ccc2[nH]c(C(=O)Nc3nc(CC(=O)O)cs3)cc2c1 | ERBB2 | enzyme activity, inhibitor | – | – | IC50 | 1.77 µM
Cc1nn(C)c2ncc(C(=O)NCC3CC(Br)=NO3)c(Cl)c12 (stereo not drawn) | 60 kDa heat shock protein, mitochondrial | ATPase activity, inhibitor | – | – | IC50 | > 250 µM
Cn1nc2c(=O)n(C3CC3)ncc2c1[C@](O)(c1cnc(C(F)(F)F)c(Cl)c1)C(F)(F)F | CYP2C19 | enzyme activity, inhibitor | human, liver microsomes | pH 7.4 | IC50 | > 20 µM
O=C1c2cccc3c2[C@H](CCC3)CN1[C@@H]1CN2CCC1CC2 | 5-hydroxytryptamine receptor 3A (HTR3A, Homo sapiens, UniProt P46098) | ligand displacement, radioligand | – | – | Ki | 0.000246 µM
Cn1c(=O)c2c(ncn2C)n(C)c1=O | SLC22A11 | transporter uptake, inhibitor, radiometric | – | oocytes | IC50 | 575 µM
O=C1CC[C@H](N2Cc3cc(N4CCN(CC5CCN(c6ccc([C@@H]7c8ccc(O)cc8CC[C@@H]7c7ccccc7)cc6)CC5)CC4)ccc3C2=O)C(=O)N1 | Androgen receptor (AR, Homo sapiens, UniProt P10275) | ligand displacement, radioligand | – | – | IC50 | 0.1 µM
Cn1cncc1[C@@](N)(c1ccc(Cl)cc1)c1ccc2c(c1)c(-c1cccc(Cl)c1)cc(=O)n2C | CYP2C19 | enzyme activity, inhibitor | human, liver microsomes | – | Ki | 0.75 µM
COC(=O)Nc1nc2ccc(C(=O)c3ccccc3)cc2[nH]1 | Tyrosine-protein kinase ABL1 (ABL1, Homo sapiens, UniProt P00519) | enzyme activity, inhibitor, mobility shift | – | – | IC50 | 1.78 µM
Cn1ncc2c(Cl)c(C(=O)NCc3ccccc3)cnc21 | 60 kDa heat shock protein, mitochondrial | ATPase activity, inhibitor | – | – | IC50 | > 250 µM
Cn1nc2c(=O)n(C3CC3)cnc2c1[C@](O)(c1cnc(C(F)(F)F)c(Cl)c1)C(F)(F)F | CYP2C19 | enzyme activity, inhibitor | human, liver microsomes | pH 7.4 | IC50 | > 20 µM
O=C(O)Cc1csc(NC(=O)c2cc3ccccc3[nH]2)n1 | ERBB2 | enzyme activity, inhibitor | – | – | IC50 | 0.618 µM
CNC(=O)c1ccc(Nc2ncc(C(F)(F)F)c(NCc3nccnc3N(C)S(C)(=O)=O)n2)cc1 | cGMP-dependent 3',5'-cyclic phosphodiesterase (PDE2A, Homo sapiens, UniProt O00408) | enzyme activity, inhibitor | – | – | IC50 | 3.8 µM
CC(C)(C)OC(=O)N1CCN(Cc2ccn(Cc3ccc(Cl)cc3)c(=O)c2O)CC1 | Lysine-specific demethylase 3B (KDM3B, Homo sapiens, UniProt Q7LBC6) | enzyme activity, inhibitor, AlphaScreen | – | – | IC50 | 4.79 µM
